Measurements from article PMC12366268 (The Febs Journal, 2025).
Where two headings read alike, the source gives them in different places.

Assays:
[1] = Stability in human serum measured by mass spectrometry; assay type: in vitro ADME; conditions: 25% human serum in PBS
Outline: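 Peptide at 10 μM was incubated in 25% human serum in PBS at 37 °C. Aliquots were taken at 0, 2.5, 5, 10, 20, 40 and 60 min into 0.2% formic acid (1:4) containing an internal standard and held at 4 °C. Peptide abundance relative to the internal standard was measured by mass spectrometry and plotted against incubation time.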

PCNA = PCNA (Homo sapiens, UniProt P12004); assay: Isothermal titration calorimetry; assay type: binding; conditions: ITC, pH 7.4, 25 °C, mean ± SEM of n = 3
PCNA, sequence (P12004 whole entry): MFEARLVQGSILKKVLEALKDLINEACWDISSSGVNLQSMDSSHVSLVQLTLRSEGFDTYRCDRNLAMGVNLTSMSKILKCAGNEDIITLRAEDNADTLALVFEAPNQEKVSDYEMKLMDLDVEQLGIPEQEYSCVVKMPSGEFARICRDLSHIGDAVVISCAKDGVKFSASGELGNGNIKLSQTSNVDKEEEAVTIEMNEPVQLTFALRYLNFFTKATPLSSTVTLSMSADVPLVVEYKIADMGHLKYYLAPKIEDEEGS
Outline: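 His6-tagged PCNA (HRV 3C site) was IPTG-induced at 37 °C, then purified by Ni-NTA and Superdex 200 SEC. Protein was buffer-exchanged into 20 mM sodium phosphate, 0–500 mM NaCl, 1 mM TCEP, pH 7.4, with peptides dissolved in the same buffer. PCNA was in the cell, peptide in the syringe; 25 °C, 750 rpm stirring. Data were fitted to a one-set-of-sites model; triplicates, SEM.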

[2] = molecular target: T1, proliferating cell nuclear antigen (PCNA) (UniProt P12004 1-261); assay: ITC
T1 sequence (P12004 whole entry): as above

[3] = molecular target: T1, proliferating cell nuclear antigen …; assay: ITC; remark: listed apart in the source
[4] = molecular target: T1, proliferating cell nuclear antigen …; assay: ITC; remark: listed apart in the source
[5] = molecular target: T1, proliferating cell nuclear antigen …; assay: ITC; remark: listed apart in the source
[6] = molecular target: T1, proliferating cell nuclear antigen …; assay: ITC; remark: listed apart in the source
[7] = molecular target: T1, proliferating cell nuclear antigen …; assay: ITC; remark: listed apart in the source

For `CSCC[C@H](NC(=O)[C@H](CO)NC(=O)[C@@H](NC(=O)[C@H](CCC(N)=O)NC(=O)[C@H](CCCNC(=N)N)NC(=O)[C@H](CCCNC(=N)N)NC(=O)[C@H](CCCCN)NC(=O)[C@H](CCCNC(=N)N)NC(C)=O)[C@@H](C)O)C(=O)N[C@H](C(=O)N[C@@H](CC(=O)O)C(=O)N[C@@H](Cc1ccccc1)C(=O)N[C@@H](Cc1ccc(O)cc1)C(=O)N[C@@H](Cc1c[nH]cn1)C(=O)N[C@@H](CO)C(=O)N[C@@H](CCCCN)C(=O)N[C@@H](CCCNC(=N)N)C(=O)N[C@@H](CCCNC(=N)N)C(N)=O)[C@@H](C)O` [p21_140–156], which half-life at 10 μM [1] is on record?
The half-life at 10 μM was roughly 11 min.

With Ac-KKKKQTSMTDFYHSKKK-NH2 [p21All–K] as the molecule, how does the “N (binding stoichiometry)” value (PCNA; 100 mM NaCl) read?
The value was 0.92 ± 0.01.

And the ΔH (PCNA; 100 mM NaCl)?
Its ΔH is -16.3 ± 0.48 kcal/mol.

What about the “−TΔS” value (PCNA; 100 mM NaCl) of the same molecule?
The value was 6.69 ± 0.48 kcal/mol.

What about the “N (binding stoichiometry)” value (PCNA; 200 mM NaCl) of the same molecule?
Its value is 0.75 ± 0.02.

What about the ΔH (PCNA; 200 mM NaCl) of the same molecule?
Its ΔH is -17.7 ± 0.96 kcal/mol.

And the “−TΔS” value (PCNA; 200 mM NaCl)?
Its value is 8.84 ± 0.96 kcal/mol.

What about the “N (binding stoichiometry)” value (PCNA; 300 mM NaCl) of the same molecule?
Its value is 0.71 ± 0.02.

And the ΔH (PCNA; 300 mM NaCl)?
The ΔH was -19.1 ± 0.72 kcal/mol.

And the “−TΔS” value (PCNA; 300 mM NaCl)?
Its value is 9.8 ± 0.72 kcal/mol.

What about the “N (binding stoichiometry)” value (PCNA; 400 mM NaCl) of the same molecule?
The value was 0.80 ± 0.02.

And the ΔH (PCNA; 400 mM NaCl)?
The ΔH was -18.2 ± 0.72 kcal/mol.

And the “−TΔS” value (PCNA; 400 mM NaCl)?
Its value is 9.8 ± 0.96 kcal/mol.

With Ac-KRKKQTSMTDFYHSRKK-NH2 [p21SWAP] as the molecule, how does the “N (binding stoichiometry)” value (PCNA; 100 mM NaCl) read?
Its value is 0.95 ± 0.04.

And the ΔH (PCNA; 100 mM NaCl)?
Its ΔH is -14.5 ± 0.22 kcal/mol.

What about the “−TΔS” value (PCNA; 100 mM NaCl) of the same molecule?
Its value is 4.9 ± 0.22 kcal/mol.

What about the “N (binding stoichiometry)” value (PCNA; 200 mM NaCl) of the same molecule?
The value was 0.79 ± 0.09.

What about the ΔH (PCNA; 200 mM NaCl) of the same molecule?
The ΔH was -18.2 ± 0.48 kcal/mol.

What about the “−TΔS” value (PCNA; 200 mM NaCl) of the same molecule?
Its value is 9.08 ± 0.48 kcal/mol.

What about the “N (binding stoichiometry)” value (PCNA; 300 mM NaCl) of the same molecule?
Its value is 0.82 ± 0.04.

What about the ΔH (PCNA; 300 mM NaCl) of the same molecule?
Its ΔH is -17.2 ± 0.96 kcal/mol.

What about the “−TΔS” value (PCNA; 300 mM NaCl) of the same molecule?
Its value is 8.6 ± 0.96 kcal/mol.

What about the “N (binding stoichiometry)” value (PCNA; 400 mM NaCl) of the same molecule?
Its value is 0.79 ± 0.01.

And the ΔH (PCNA; 400 mM NaCl)?
The ΔH was -17.7 ± 0.48 kcal/mol.

What about the “−TΔS” value (PCNA; 400 mM NaCl) of the same molecule?
Its value is 9.08 ± 0.48 kcal/mol.

For Ac-RRRRQTSMTDFYHSRRR-NH2 [p21All–R], which “N (binding stoichiometry)” value (PCNA; 100 mM NaCl) is on record?
Its value is 0.80 ± 0.05.

What about the ΔH (PCNA; 100 mM NaCl) of the same molecule?
The ΔH was -20.8 ± 0.24 kcal/mol.

And the “−TΔS” value (PCNA; 100 mM NaCl)?
The value was 10.8 ± 0.48 kcal/mol.

What about the “N (binding stoichiometry)” value (PCNA; 200 mM NaCl) of the same molecule?
The value was 0.73 ± 0.01.

What about the ΔH (PCNA; 200 mM NaCl) of the same molecule?
Its ΔH is -20.1 ± 0.72 kcal/mol.

What about the “−TΔS” value (PCNA; 200 mM NaCl) of the same molecule?
Its value is 10.8 ± 0.72 kcal/mol.

And the “N (binding stoichiometry)” value (PCNA; 300 mM NaCl)?
Its value is 0.68 ± 0.01.

What about the ΔH (PCNA; 300 mM NaCl) of the same molecule?
The ΔH was -20 ± 0.22 kcal/mol.

And the “−TΔS” value (PCNA; 300 mM NaCl)?
Its value is 11 ± 0.24 kcal/mol.

What about the “N (binding stoichiometry)” value (PCNA; 400 mM NaCl) of the same molecule?
Its value is 0.61 ± 0.02.

What about the ΔH (PCNA; 400 mM NaCl) of the same molecule?
The ΔH was -19.4 ± 0.72 kcal/mol.

What about the “−TΔS” value (PCNA; 400 mM NaCl) of the same molecule?
The value was 10.5 ± 0.72 kcal/mol.

B1: p21_(All–K) peptide (peptide)
peptide: Ac-KKKKQTSMTDFYHSKKK-NH2
With B1 as the molecule, how does the Kd [2] read?
Its Kd is 87 nM.

What about the dH [2] of the same molecule?
The dH was -16.3 kcal/mol.

What about the “stoichiometry N” value [2] of the same molecule?
The value was 0.92.

What about the Kd [3] of the same molecule?
Its Kd is 347 nM.

And the dH [3]?
Its dH is -17.7 kcal/mol.

What about the “stoichiometry N” value [3] of the same molecule?
The value was 0.75.

And the Kd [4]?
The Kd was 456 nM.

What about the dH [4] of the same molecule?
The dH was -19.1 kcal/mol.

What about the “stoichiometry N” value [4] of the same molecule?
Its value is 0.71.

And the Kd [5]?
Its Kd is 653 nM.

What about the dH [5] of the same molecule?
The dH was -18.2 kcal/mol.

What about the “stoichiometry N” value [5] of the same molecule?
The value was 0.8.

B2: p21_(SWAP) peptide (peptide)
peptide: Ac-KRKKQTSMTDFYHSRKK-NH2
Which Kd [2] does the source give for B2 here?
The Kd was 87 nM.

And the dH [2]?
Its dH is -14.5 kcal/mol.

What about the “stoichiometry N” value [2] of the same molecule?
Its value is 0.95.

And the Kd [3]?
Its Kd is 206 nM.

What about the dH [3] of the same molecule?
Its dH is -18.2 kcal/mol.

What about the “stoichiometry N” value [3] of the same molecule?
Its value is 0.79.

What about the Kd [4] of the same molecule?
Its Kd is 407 nM.

What about the dH [4] of the same molecule?
The dH was -17.2 kcal/mol.

What about the “stoichiometry N” value [4] of the same molecule?
Its value is 0.82.

And the Kd [5]?
The Kd was 547 nM.

And the dH [5]?
The dH was -17.7 kcal/mol.

And the “stoichiometry N” value [5]?
Its value is 0.79.

B3: p21_(All–R) peptide (peptide)
peptide: Ac-RRRRQTSMTDFYHSRRR-NH2
What does the source list for B3?
Kd [2]: 45 nM; dH [2]: -20.8 kcal/mol; stoichiometry N [2]: 0.8; Kd [3]: 139 nM; dH [3]: -20.1 kcal/mol; stoichiometry N [3]: 0.73; Kd [4]: 273 nM; dH [4]: -20 kcal/mol; stoichiometry N [4]: 0.68; Kd [5]: 398 nM; dH [5]: -19.4 kcal/mol; stoichiometry N [5]: 0.61

B4: p21_(core) peptide (isolated p21 core motif QTSMTDFYHS) (peptide)
peptide: Ac-QTSMTDFYHS-NH2
Which results are given for B4?
dH [2]: -13.4 kcal/mol; stoichiometry N [2]: 0.7; Kd [4]: 34300 nM; dH [4]: -21 kcal/mol; stoichiometry N [4]: 0.71

B5: p21_(140–156) peptide (wild-type p21 PIP-degron with flanking regions) (peptide)
peptide: Ac-RKRRQTSMTDFYHSKRR-NH2
Which results are given for B5?
Kd [6]: 19 nM; dH [6]: -17.7 kcal/mol; stoichiometry N [6]: 0.77; Kd [2]: 68 nM; dH [2]: -18.1 kcal/mol; stoichiometry N [2]: 0.86; Kd [3]: 182 nM; dH [3]: -21.5 kcal/mol; stoichiometry N [3]: 0.86; Kd [4]: 341 nM; dH [4]: -21.4 kcal/mol; stoichiometry N [4]: 0.76; Kd [5]: 606 nM; dH [5]: -22.2 kcal/mol; stoichiometry N [5]: 0.8; Kd [7]: 579 nM; dH [7]: -21.3 kcal/mol; stoichiometry N [7]: 0.72
